Measured values reported in ChEMBL document CHEMBL3875163, “Novel urea and bis-urea primaquine derivatives with hydroxyphenyl or halogenphenyl substituents: Synthesis and biological evaluation” (Eur J Med Chem, 2016).
≈ marks a conversion by molar mass, not a printed value.

Columns and labels:
[1] = Growth inhibition of mouse L1210 cells after 72 hrs by MTT assay; type: functional, cell-based; conditions: L1210, 72 h
[2] = Growth inhibition of human Molt4/C8 cells after 72 hrs by MTT assay; type: functional, cell-based; conditions: MOLT-4, 72 h
[3] = Growth inhibition of human CEM cells after 72 hrs by MTT assay; type: functional, cell-based; conditions: CCRF-CEM
[4] = Growth inhibition of human HeLa cells after 72 hrs by MTT assay; type: functional, cell-based
[5] = Growth inhibition of human MIAPaCa2 cells after 72 hrs by MTT assay; type: functional, cell-based; conditions: MIA PaCa-2, 72 h
[6] = Growth inhibition of human NCI-H460 cells after 72 hrs by MTT assay; type: functional, cell-based; conditions: NCI-H460, 72 h
Procedure, shortened: (§1)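 Modified NCI DTP protocol: cells in DMEM with 10% FBS, 2 mM glutamine, antibiotics, 37 °C, 5% CO2; seeded 1 × 10^4 to 3 × 10^4 cells/ml on day 0, exposed to five 10-fold dilutions (10^-8 to 10^-4 M) for 72 h; solvent control. MTT read-out; quadruplicate points in three experiments; IC50 by linear regression of growth percentages bracketing 50%.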

[7] = Growth inhibition of human SW620 cells after 72 hrs by MTT assay; type: functional, cell-based; conditions: SW-620, 72 h; procedure, shortened: as §1
[8] = Growth inhibition of human MCF7 cells after 72 hrs by MTT assay; type: functional, cell-based; conditions: MCF7, 72 h; procedure, shortened: as §1
[9] = Antioxidant activity assessed as DPPH radical scavenging activity at 100 uM after 20 mins relative to control; type: functional
Procedure, shortened: (§2)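 Compound in DMSO added to DPPH in absolute ethanol, 0.1 mM final; absorbance at 517 nm after 20 and 60 min at room temperature. At least triplicate.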

[10] = Antioxidant activity assessed as DPPH radical scavenging activity at 100 uM after 60 mins relative to control; type: functional; procedure, shortened: as §2
[11] = Antioxidant activity assessed as inhibition of AAPH-induced linoleic acid lipid peroxidation at 1 x 10^-4 M by UV-absorbance method relative to control; type: functional
Procedure, shortened: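 Linoleic acid peroxidation: 16 mM sodium linoleate dispersion in 0.05 M phosphate buffer pH 7.4 at 37 °C under air, initiated by AAPH (40 mM solution); compound at 1 × 10^-4 M; oxidation followed at 234 nm. At least triplicate.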

[12] = test system: Glycine max; test: Inhibition of soybean LOX assessed as reduction in conversion of sodium linoleate to 13-hydroperoxylinoleic acid at 1 x 10^-4 M relative to control
Procedure, shortened: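 Soybean lipoxygenase incubated at room temperature with sodium linoleate (0.1 mM) and test compound (DMSO stocks); formation of 13-hydroperoxylinoleic acid read at 234 nm. Single-point screening at 1 × 10^-4 M; IC50 from several concentrations. At least triplicate.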

[13] = test system: Staphylococcus aureus; test: Antibacterial activity against Staphylococcus aureus ATCC 6538 after 18 hrs by serial microdilution broth assay; type: functional; conditions: ATCC 6538, 18 h
Procedure, shortened: (§3)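 Broth microdilution MIC per EUCAST for aerobic bacteria in Mueller-Hinton broth, serial dilution 1000 to 0.78125 µg/ml from 10 mg/ml DMSO stocks. Inoculum from trypticase soy broth cultures (18 h, 37 °C), set to 0.5 McFarland in PBS pH 7.4, diluted 1:10. 18 h aerobic incubation at 35 °C in dark, then TTC 0.5 mg/ml for 3 h, HCl-isopropanol, A490. MIC = lowest concentration giving 50% inhibition versus untreated; duplicates.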

[14] = test system: Staphylococcus aureus; test: Antibacterial activity against methicillin sensitive Staphylococcus aureus ATCC 25923 after 18 hrs by serial microdilution broth assay; type: functional; conditions: ATCC 25923, 18 h
Procedure, shortened: (§4)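 EUCAST-based broth microdilution in Mueller-Hinton broth. Glycerol stock cultures grown in trypticase soy broth 18 h at 37 °C; inoculum in PBS pH 7.4 at 0.5 McFarland, diluted 1:10 in broth. Compounds from DMSO stocks, 1000 to 0.78125 µg/ml; 18 h aerobic, 35 °C, dark. TTC 0.5 mg/ml added, 3 h, then HCl/isopropanol, A490. MIC = lowest concentration giving 50% inhibition vs untreated; duplicates, averaged.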

[15] = test system: Staphylococcus aureus; test: Antibacterial activity against methicillin sensitive Staphylococcus aureus ATCC 25213 after 18 hrs by serial microdilution broth assay; type: functional; conditions: ATCC 25213, 18 h; procedure, shortened: as §3
[16] = test system: Staphylococcus aureus; test: Antibacterial activity against methicillin resistant Staphylococcus aureus MFBF 10682 after 18 hrs by serial microdilution broth assay; type: functional; conditions: MFBF 10682, 18 h; procedure, shortened: as §4
[17] = test system: Staphylococcus aureus; test: Antibacterial activity against methicillin resistant Staphylococcus aureus MFBF 10679 after 18 hrs by serial microdilution broth assay; type: functional; conditions: MFBF 10679, 18 h; procedure, shortened: as §4
[18] = test system: Enterococcus faecalis; test: Antibacterial activity against vancomycin susceptible Enterococcus faecalis ATCC 29212 after 18 hrs by serial microdilution broth assay; type: functional; conditions: ATCC 29212, 18 h; procedure, shortened: as §3
[19] = test system: Enterococcus faecalis; test: Antibacterial activity against vancomycin resistant Enterococcus faecalis MFBF 11419 after 18 hrs by serial microdilution broth assay; type: functional; conditions: MFBF 11419, 18 h; procedure, shortened: as §4
[20] = test system: Bacillus pumilus; test: Antibacterial activity against Bacillus pumilus NCTC 8241 after 18 hrs by serial microdilution broth assay; type: functional; conditions: NCTC 8241, 18 h; procedure, shortened: as §3
[21] = test system: Bacillus cereus; test: Antibacterial activity against Bacillus cereus ATCC 11778 after 18 hrs by serial microdilution broth assay; type: functional; conditions: ATCC 11778, 18 h; procedure, shortened: as §3
[22] = test system: Bacillus spizizenii; test: Antibacterial activity against Bacillus subtilis ATCC 6633 after 18 hrs by serial microdilution broth assay; type: functional; conditions: ATCC 6633, 18 h; procedure, shortened: as §3
[23] = test system: Pseudomonas aeruginosa; test: Antibacterial activity against Pseudomonas aeruginosa ATCC 9027 after 18 hrs by serial microdilution broth assay; type: functional; conditions: ATCC 9027, 18 h; procedure, shortened: as §4
[24] = test system: Pseudomonas aeruginosa; test: Antibacterial activity against Pseudomonas aeruginosa ATCC 27853 after 18 hrs by serial microdilution broth assay; type: functional; conditions: ATCC 27853, 18 h; procedure, shortened: as §3
[25] = test system: Pseudomonas aeruginosa; test: Antibacterial activity against multi-drug resistant Pseudomonas aeruginosa MFBF after 18 hrs by serial microdilution broth assay; type: functional; procedure, shortened: as §4
[26] = test system: Escherichia coli; test: Antibacterial activity against Escherichia coli ATCC 10535 after 18 hrs by serial microdilution broth assay; type: functional; conditions: ATCC 10535, 18 h; procedure, shortened: as §3
[27] = test system: Candida albicans; test: Antifungal activity against Candida albicans ATCC 90028 after 18 hrs by serial microdilution broth assay; type: functional; conditions: ATCC 90028, 18 h
Procedure, shortened: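 Yeast microdilution in RPMI 1640 with glutamine plus 2% glucose, 1000 to 0.78125 µg/ml from 10 mg/ml DMSO stocks. Growth read with XTT (10 mg/ml) mixed 7:1 with menadione (1 mg/ml in acetone), absorbance at 540 nm. MIC taken as lowest concentration giving 50% growth inhibition versus untreated cells; tests in duplicate.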

[28] = Hemolytic activity against human RBC at 100 ug/ml after 1 hr relative to control; type: ADME, cell-based, Erythrocyte; conditions: red blood cells (RBC), read-out: Activity
[29] = Cytotoxicity against HEK cells assessed as reduction in cell viability at 3.125 to 25 ug/ml after 24 hrs by MTT assay; type: toxicity, cell-based; conditions: human, hek293, 24 h
Procedure, shortened: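 HEK 293 cells, 5 × 10^3 per well, treated next day for 24 h with compound (range within 200 to 1.5625 µg/ml). MTT 0.5 mg/ml in DMEM/10% FBS, 4 h at 37 °C, 5% CO2; formazan in DMSO, A570. Viability as percent of untreated control; triplicates, three independent experiments.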

## COc1cc(NC(C)CCCNC(=O)Nc2cc(C(F)(F)F)cc(C(F)(F)F)c2)c2ncccc2c1 (centres undefined)
[1]
  IC50: 3.5 µM
[2]
  IC50: 12 µM
[3]
  IC50: 4.1 µM
[4]
  IC50: 3.1 µM
[5]
  IC50: 4.7 µM
[6]
  IC50: 8.3 µM
[7]
  IC50: 3.9 µM
[8]
  IC50: 1600 nM
[9]
  Activity: 51.7%
[10]
  Activity: 55.2%
[11]
  inhibition: 90.2%
[12]
  inhibition: 42.3%
[13]
  MIC50: 1.6 µg/mL (≈ 3.11 µM)
[14]
  MIC50: 6.3 µg/mL (≈ 12.2 µM)
[15]
  MIC50: 12.5 µg/mL (≈ 24.3 µM)
[16]
  MIC50: > 100 µg/mL
[17]
  MIC50: > 100 µg/mL
[18]
  MIC50: > 100 µg/mL
[19]
  MIC50: > 100 µg/mL
[20]
  MIC50: 12.5 µg/mL (≈ 24.3 µM)
[21]
  MIC50: 100 µg/mL (≈ 194 µM)
[22]
  MIC50: > 100 µg/mL
[23]
  MIC50: 100 µg/mL (≈ 194 µM)
[24]
  MIC50: 12.5 µg/mL (≈ 24.3 µM)
[25]
  MIC50: > 100 µg/mL
[26]
  MIC50: > 100 µg/mL
[27]
  MIC50: > 100 µg/mL
[28]
  hemolysis at 1 h, 100 ug/ml: < 1%
[29]
  Activity: Toxic
